Test results reported in publication PMC11840607 (ACS Omega, 2025).

Key:
A549 cells [1] = test: Annexin V-FITC/PI apoptosis assay, flow cytometry; assay type: cell-based, human; settings: 48 h, control 2.64%
Summary of the method: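 A549 cells seeded at 1 × 10^5 per well in 6-well plates and left overnight. They were then treated with test compound for 48 h, collected by PBS rinsing and stained with Annexin V-FITC and PI for 15 min at room temperature in the dark. Apoptotic fractions were read by flow cytometry; mean ± SD, n = 3.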

p-PI3K, p-AKT = test: Western blot of PI3K and AKT; assay type: cell-based, human; settings: 48 h
Summary of the method: (§1)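 Cells treated with the indicated concentrations of test compound for 48 h. Lysates were heat-denatured at 104 °C for 12 min, protein measured by BCA, and equal amounts run on SDS-PAGE and transferred to PVDF. Membranes were blocked 1 h with 5% BSA or milk, incubated with primary antibody overnight at 4 °C, then secondary 2 h at room temperature. Detection by ECL; bands quantified by densitometry.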

H1975 cells = test: MTT antiproliferative assay, H1975; assay type: cell-based, human; settings: ratio of IC50 BEAS-2B to H1975
Summary of the method: (§2)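 Cell culture: A549, PC9 and normal lung epithelial BEAS-2B in DMEM with 10% FBS and penicillin/streptomycin/amphotericin B; H1975 in RPMI-1640 with 10% FBS; all at 37 °C, 5% CO2. Log-phase cells seeded at 3 × 10^3/well overnight, then exposed to graded compound concentrations or DMSO for 72 h. MTT added for 4 h in the dark, crystals dissolved in DMSO, absorbance read at 490 nm; three parallel experiments.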

A549 cells [2] = test: MTT antiproliferative assay, A549; assay type: cell-based, human; settings: ratio of IC50 BEAS-2B to A549
Summary of the method: as §2

ALK = test: Proteome Profiler Human Phospho-RTK Array; assay type: cell-based; settings: A549, 2.0 μM, 24 h
Summary of the method: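 A549 cells were treated with test compound (2.0 μM) or left untreated for 24 h, then lysed in buffer with protease and phosphatase inhibitors. Protein was measured by Bradford. Arrays covering 49 phospho-RTKs were blocked for 1 h, then incubated with 450 μg lysate overnight at 4 °C. After three washes, arrays were probed for 2 h with anti-phospho-tyrosine-HRP and developed by chemiluminescence.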

[3] = system: cleaved-caspase 9, Bax, Bcl-2; test: Western blot of apoptosis-related proteins; assay type: cell-based, human; settings: A549, 48 h
Summary of the method: as §1

ALK, p-ALK = test: Western blot of ALK and p-ALK; assay type: cell-based, human; settings: A549, 48 h
Summary of the method: (§3)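 A549 cells were exposed to the indicated test compound concentrations for 48 h, then lysed and heat-denatured at 104 °C for 12 min. Protein was quantified by BCA, and equal amounts were resolved by SDS-PAGE onto PVDF. Membranes were blocked 1 h (5% BSA or skim milk), given primary antibody overnight at 4 °C, washed in TBST, given secondary antibody 2 h at room temperature, and imaged by ECL.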

A549 spheroids = test: 3D spheroid cell inhibition assay; assay type: cell-based, human; settings: treated every 3 days
Summary of the method: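 A549 cells seeded at 20 000 cells/well in ultralow-attachment U-bottom wells to form tumor spheroids. Once formed, spheroids were exposed to the indicated concentrations of test compound, renewed every 3 days. Spheroids were photographed under a microscope to document growth and morphology.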

p27, p21, CDK2, p-Rb = test: Western blot of G1 phase associated proteins; assay type: cell-based, human; settings: A549, 0.5 to 2.0 μM, 48 h
Summary of the method: as §3

A549 cells [4] = test: Cell cycle analysis, PI staining, flow cytometry; assay type: cell-based, human; settings: A549, 48 h
Summary of the method: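 A549 cells were exposed to a range of test compound concentrations for 48 h. They were then washed in cold PBS, fixed in precooled 70% ethanol and held overnight at −20 °C. After a PBS wash, cells were stained for 30 min at room temperature in the dark with PI (50 μg/mL) plus RNase A (100 μg/mL). DNA content was read by flow cytometry.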

[5] = system: mitochondrial membrane potential; test: Mitochondrial membrane potential, JC-1, flow cytometry; assay type: cell-based; settings: control 19.25%
Summary of the method: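 Cells in six-well plates were stained with JC-1 working solution, prepared per kit, for 20 min at 37 °C. After a PBS wash, mitochondrial membrane potential was measured by flow cytometry and also viewed by fluorescence microscopy.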

## CCCn1cnc2ccc(-c3ccc4sc(NC(=O)Nc5ccc(F)cc5)nc4c3)cc2c1=O [Compound 45]
A549 cells [1]; A549, 2.0 μM
  annexin V positive cells (Q2-4): 7.13%
A549 cells [1]; A549, 4.0 μM
  annexin V positive cells (Q2-4): 20.36%
p-PI3K, p-AKT
  p-AKT protein expression: inhibited the protein expression
  p-PI3K protein expression: inhibited the protein expression
H1975 cells
  selectivity (fold) H1975 vs BEAS-2B: 5.80 fold
A549 cells [2]
  selectivity (fold) A549 vs BEAS-2B: 7.10 fold
ALK
  phosphorylation level of ALK (Phospho-RTK array): reduced the phosphorylation levels of ALK
[3]
  Bax level: increased in a concentration-dependent manner
  Bcl-2 level: decreased
  cleaved-caspase 9 level: increased in a concentration-dependent manner
ALK, p-ALK
  phosphorylation level of ALK (Western blot): reduces the phosphorylation levels of ALK
  total protein level of ALK (Western blot): decreases the total protein levels of ALK
A549 spheroids
  growth of A549 tumor spheres: can inhibit the growth of tumor spheres
p27, p21, CDK2, p-Rb
  CDK2 expression level: reduced in a concentration-dependent manner
  p21 expression level: markedly upregulated in a dose-dependent manner
  p27 expression level: markedly upregulated in a dose-dependent manner
  p-Rb expression level: reduced in a concentration-dependent manner
A549 cells [4]
  cell cycle distribution: induced cell cycle arrest at the G1 phase in a concentration-dependent manner
[5]; 0.25 μM
  JC-1 M2 fraction (change of Δψm): 47.72%
[5]; 0.5 μM
  JC-1 M2 fraction (change of Δψm): 51.16%
[5]; 1.0 μM
  JC-1 M2 fraction (change of Δψm): 60.52%

## CC(=O)O[C@H]1C(=O)[C@@]2(C)[C@H]([C@H](OC(=O)c3ccccc3)[C@]3(O)C[C@H](OC(=O)[C@H](O)[C@@H](NC(=O)c4ccccc4)c4ccccc4)C(C)=C1C3(C)C)[C@]1(OC(C)=O)CO[C@@H]1C[C@@H]2O [paclitaxel, reference compound]
H1975 cells
  selectivity (fold) H1975 vs BEAS-2B: 3.28 fold
A549 cells [2]
  selectivity (fold) A549 vs BEAS-2B: 0.42 fold

## CN(C)CCn1cnc2ccc(-c3ccc4sc(NC(=O)Nc5ccc(F)cc5)nc4c3)cc2c1=O [Compound 38]
H1975 cells
  selectivity (fold) H1975 vs BEAS-2B: 0.92 fold
A549 cells [2]
  selectivity (fold) A549 vs BEAS-2B: 1.30 fold
